Measurements collected from several papers.
Each line is one published result; the experiments were not run side by side.
Target: Ephrin type-A receptor 5 (EPHA5, Homo sapiens, UniProt P54756)

O=C(Nc1cnc(Oc2ccc(F)cc2)nc1)N1CCc2ncccc2[C@@H]1c1ccc(F)cc1 — remaining binding (cell-free assay, competition with immobilised ligand; 1 µM): 100%
O=C(c1ccc(Nc2ncc(Cl)c(-c3cc4ccccc4s3)n2)cc1)N1CCC(N2CCCC2)CC1 — remaining binding (binding, competition with immobilised ligand; 1 µM): 86%
CNC(=O)[C@@H]1CC[C@@H](n2c(-c3ccc4cnccc4c3)nc3ccc(C(=O)NCc4cccc(C(N)=O)c4)cc32)C1 — remaining binding (binding, competition with immobilised ligand; 1 µM): 100%
O=C(c1ccc(Nc2ncc(Cl)c(-c3ccc(Cl)s3)n2)cc1)N1CCC(N2CCCC2)CC1 — remaining binding (binding, competition with immobilised ligand; 1 µM): 98%
Cc1cnn2ncc(-c3ccnc(N(C)C)n3)c2c1 — remaining binding (binding; 1 µM): 100%
O=C(NCC1CCOCC1)c1n[nH]cc1NC(=O)c1c(F)cccc1F — remaining binding (binding, competition with immobilised ligand; 1 µM): 100%
CCN1CCN(Cc2ccc(C(=O)Nc3ccc(C)c(Oc4ccc5c(c4)CC(=O)N5)c3)cc2C(F)(F)F)CC1 — remaining binding (binding, competition with immobilised ligand; 1 µM): 100%
COc1cccc(CNC(=O)c2nc3scc(COCc4ccc(C(=O)O)cc4)c3c(=O)[nH]2)c1 — remaining binding (cell-free assay, competition with immobilised ligand; 1 µM): 98.5%
CN(C)c1ncc(F)c(-c2cnn3ncccc23)n1 — remaining binding (binding; 1 µM): 100%
CNC(=O)Nc1ccc2c(c1)[C@@]1(CC2)OC(=O)N(CC(=O)N(Cc2ccc(F)cc2)[C@@H](C)C(F)(F)F)C1=O — remaining binding (cell-free assay, competition with immobilised ligand; 1 µM): 94%
F[C@@H]1CCN(c2nccc(-c3cnn4ncccc34)n2)C1 — remaining binding (binding; 1 µM): 100%
O=C(NCCCN1CCOCC1)c1ccc(Nc2nccc(-c3cc4ccccc4s3)n2)cc1 — remaining binding (binding, competition with immobilised ligand; 1 µM): 88%
COc1cnc(Nc2cccc(S(N)(=O)=O)c2)nc1N1CCN(c2ccccc2)CC1 — remaining binding (binding, competition with immobilised ligand; 1 µM): 100%
CC1=C(C#N)[C@@H](c2ccc3[nH]nc(C)c3c2)C(C#N)=C(c2ccc(Cl)cc2)N1 — remaining binding (cell-free assay, competition with immobilised ligand; 1 µM): 100%
COc1ccnn2ncc(-c3ccnc(N(C)C)n3)c12 — remaining binding (binding; 1 µM): 100%
CC1=C(C#N)C(c2ccc3c(c2)c(NC(=O)c2ccccc2C)nn3C)C(C#N)=C(C)N1 — remaining binding (cell-free assay, competition with immobilised ligand; 1 µM): 77%
N[C@H]1CCN(c2nccc(-c3cnn4ncccc34)n2)C1 — remaining binding (binding; 1 µM): 100%
CC(=O)Nc1c(C(C)=O)c(=O)n(C)c2nc(-c3ccc(Cl)cc3Cl)c(-c3ccc(Cl)cc3)cc12 — remaining binding (cell-free assay, competition with immobilised ligand; 1 µM): 100%
C[C@H]1CCN(c2nccc(-c3cnn4ncccc34)n2)C1 — remaining binding (binding; 1 µM): 95%
COc1ncc2cc3ccccc3nc2c1C#N — remaining binding (cell-free assay, competition with immobilised ligand; 5 µM): 99%
